Measured values reported in the RNAGym collection of RNA variant scans (doi:10.1038/s41586-018-0170-7).

B1: tRNA (parent)
chain: GUUCCGUUGGCGUAAUGGUAACGCGUCUCCCUCCUAAGGAGAAGACUGCGGGUUCGAGUCCCGUACGGAACG

Variants of: B1
Experiment: yeast fitness, log relative to wild type (ln ratio); higher = fitter; tRNA-Arg(CCU), competitive growth, 37 C, 1 M NaCl
Method in brief: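 A combinatorial tRNA-Arg(CCU) variant library was carried on a HIS3 centromeric plasmid in BY4742 lacking the chromosomal gene, from two independent transformations. Pools grew 4 generations in SC-HIS at 30 °C, then ~6.5 generations (~26.5 h) in SC-HIS 1M NaCl at 37 °C, with three outputs per input. Variants were counted by 125 bp paired-end Illumina sequencing. Fitness is ln of each genotype's generations (OD-scaled log2 output/input frequency, inverse-variance weighted across replicates) over the wild-type's.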

**Q.** Which “yeast fitness (ln)” value does the source give for U2G C27U C66A A70U here?
**A.** -0.0765

**Q.** For G1A C27U A43C C66U A69G A70U C71U, which “yeast fitness (ln)” value is on record?
**A.** -0.505

**Q.** Which “yeast fitness (ln)” value does the source give for G6A C46U C66U C71U here?
**A.** -0.0146

**Q.** For G1A G6A C27U C66U A70G, which “yeast fitness (ln)” value is on record?
**A.** -0.187

**Q.** Which “yeast fitness (ln)” value does the source give for G1A U2C G6U A43C here?
**A.** -0.116

**Q.** For G1A U2G G6A, which “yeast fitness (ln)” value is on record?
**A.** -0.0537

**Q.** For U2G G6A C27U A43C C46U C66U A69G A70U, which “yeast fitness (ln)” value is on record?
**A.** -0.292

**Q.** Which “yeast fitness (ln)” value does the source give for G1A U2G C27U C46U C66A A70G C71U here?
**A.** -0.203

**Q.** For G1A U2C G6U C46U C66U A70U, which “yeast fitness (ln)” value is on record?
**A.** -0.0663

**Q.** Which “yeast fitness (ln)” value does the source give for G1A U2C G6U C46U C66U A70G here?
**A.** -0.265

**Q.** Which “yeast fitness (ln)” value does the source give for U2G A43C C46U C66U A69G here?
**A.** -0.199

**Q.** For U2G G6U C27U A43C C46U C66A A69G A70U C71U, which “yeast fitness (ln)” value is on record?
**A.** -0.386

**Q.** With G6U A43C C46U A70U C71U as the variant, how does the “yeast fitness (ln)” value read?
**A.** -0.225

**Q.** For G6U C66A A69G A70U C71U, which “yeast fitness (ln)” value is on record?
**A.** -0.408

**Q.** Which “yeast fitness (ln)” value does the source give for G1A U2G C27U A43C C66A A69G A70G here?
**A.** -0.27

**Q.** For G1A U2G G6U C46U C66U A70G C71U, which “yeast fitness (ln)” value is on record?
**A.** -0.216

**Q.** Which “yeast fitness (ln)” value does the source give for U2C G6A C66U C71U here?
**A.** -0.28

**Q.** Which “yeast fitness (ln)” value does the source give for G1A C27U C66U A69G A70G here?
**A.** -0.211

**Q.** Which “yeast fitness (ln)” value does the source give for G1A U2C A43C A69G A70U C71U here?
**A.** -0.29

**Q.** With U2G G6A A43C C46U C66A C71U as the variant, how does the “yeast fitness (ln)” value read?
**A.** -0.153

**Q.** With G6A C27U C46U C66U A69G C71U as the variant, how does the “yeast fitness (ln)” value read?
**A.** -0.446

**Q.** With G1A G6U C27U A43C C46U C66U A69G A70G C71U as the variant, how does the “yeast fitness (ln)” value read?
**A.** -0.501

**Q.** Which “yeast fitness (ln)” value does the source give for C27U A43C A70U C71U here?
**A.** -0.181

**Q.** For G1A G6U C71U, which “yeast fitness (ln)” value is on record?
**A.** -0.481

**Q.** Which “yeast fitness (ln)” value does the source give for U2G G6U C27U A43C C46U A70G C71U here?
**A.** -0.295

**Q.** Which “yeast fitness (ln)” value does the source give for G1A U2G G6U A43C C66A A70G C71U here?
**A.** -0.301

**Q.** For U2C G6A A43C C46U C66U, which “yeast fitness (ln)” value is on record?
**A.** -0.0992

**Q.** Which “yeast fitness (ln)” value does the source give for G1A C27U A43C C66U A69G A70G C71U here?
**A.** -0.371

**Q.** With G6U A43C C66A as the variant, how does the “yeast fitness (ln)” value read?
**A.** -0.0198

**Q.** For G1A U2G G6A C27U A43C C46U C71U, which “yeast fitness (ln)” value is on record?
**A.** -0.42

**Q.** Which “yeast fitness (ln)” value does the source give for G1A U2G C27U C71U here?
**A.** -0.108

**Q.** With G1A U2G G6A A43C C46U A70G C71U as the variant, how does the “yeast fitness (ln)” value read?
**A.** -0.202

**Q.** For C27U A69G A70G, which “yeast fitness (ln)” value is on record?
**A.** -0.0809

**Q.** With G6A C27U A43C C46U A70G C71U as the variant, how does the “yeast fitness (ln)” value read?
**A.** -0.25

**Q.** Which “yeast fitness (ln)” value does the source give for G1A G6U C27U A43C C66U A69G A70U C71U here?
**A.** -0.435

**Q.** Which “yeast fitness (ln)” value does the source give for G1A U2G G6A A43C A69G A70G here?
**A.** -0.238

**Q.** For G1A U2G G6A C27U C66U A69G A70G, which “yeast fitness (ln)” value is on record?
**A.** -0.431

**Q.** For G1A U2G G6U C66U C71U, which “yeast fitness (ln)” value is on record?
**A.** -0.249

**Q.** For G1A U2G C46U A69G A70U, which “yeast fitness (ln)” value is on record?
**A.** -0.238

**Q.** With G1A U2G G6U A43C C66A A69G A70U C71U as the variant, how does the “yeast fitness (ln)” value read?
**A.** -0.351

**Q.** Which “yeast fitness (ln)” value does the source give for U2C C27U C66A A70U here?
**A.** -0.0861

**Q.** Which “yeast fitness (ln)” value does the source give for G6U A43C C46U A69G here?
**A.** -0.176

**Q.** For G1A U2G G6A C27U A43C C46U C66U A70U C71U, which “yeast fitness (ln)” value is on record?
**A.** -0.645

**Q.** Which “yeast fitness (ln)” value does the source give for U2G G6A C27U C66A A69G A70U C71U here?
**A.** -0.499

**Q.** For G1A G6A C27U A43C A69G C71U, which “yeast fitness (ln)” value is on record?
**A.** -0.598

**Q.** With U2C C27U A43C C66A A69G A70U C71U as the variant, how does the “yeast fitness (ln)” value read?
**A.** -0.443

**Q.** For G1A C46U C66A A69G A70G, which “yeast fitness (ln)” value is on record?
**A.** -0.183

**Q.** Which “yeast fitness (ln)” value does the source give for U2G G6U C46U C66A A69G A70U C71U here?
**A.** -0.646

**Q.** Which “yeast fitness (ln)” value does the source give for U2C G6A C27U A43C A70G here?
**A.** -0.153

**Q.** For G1A U2G G6U C27U A43C A69G A70U, which “yeast fitness (ln)” value is on record?
**A.** -0.454

**Q.** For G1A U2G G6U C27U A43C A69G A70G, which “yeast fitness (ln)” value is on record?
**A.** -0.326

**Q.** For U2G G6A C66U A69G A70G C71U, which “yeast fitness (ln)” value is on record?
**A.** -0.161

**Q.** With G1A U2C G6U C71U as the variant, how does the “yeast fitness (ln)” value read?
**A.** -0.159

**Q.** For G6U C46U C66A A69G A70U C71U, which “yeast fitness (ln)” value is on record?
**A.** -0.418

**Q.** With G1A G6A C27U C46U A70G C71U as the variant, how does the “yeast fitness (ln)” value read?
**A.** -0.366

**Q.** Which “yeast fitness (ln)” value does the source give for G1A U2G C66U A70U C71U here?
**A.** -0.486

**Q.** With U2C C27U C46U C66A A69G A70U as the variant, how does the “yeast fitness (ln)” value read?
**A.** -0.114

**Q.** With G1A G6A A43C C46U C66U A70U C71U as the variant, how does the “yeast fitness (ln)” value read?
**A.** -0.331

**Q.** Which “yeast fitness (ln)” value does the source give for G1A G6U C27U A43C here?
**A.** -0.258

**Q.** For U2C G6A C27U C66A A70U, which “yeast fitness (ln)” value is on record?
**A.** -0.0448

**Q.** Which “yeast fitness (ln)” value does the source give for U2C C27U C66A A70U C71U here?
**A.** -0.222

**Q.** For G1A U2G C27U C46U C66U A70G C71U, which “yeast fitness (ln)” value is on record?
**A.** -0.218

**Q.** Which “yeast fitness (ln)” value does the source give for U2C G6U A43C C46U A69G C71U here?
**A.** -0.17

**Q.** For G1A G6A, which “yeast fitness (ln)” value is on record?
**A.** -0.0503

**Q.** For U2C A43C C46U C66A A70G, which “yeast fitness (ln)” value is on record?
**A.** -0.058

**Q.** For U2G G6U C27U C66A A70G C71U, which “yeast fitness (ln)” value is on record?
**A.** -0.239

**Q.** With U2G G6A C66U A69G A70U as the variant, how does the “yeast fitness (ln)” value read?
**A.** -0.00753

**Q.** For U2G G6U C66A A70G, which “yeast fitness (ln)” value is on record?
**A.** -0.0514

**Q.** Which “yeast fitness (ln)” value does the source give for U2G G6U C66A A70U here?
**A.** 0.00254

**Q.** With G6U C66A A69G C71U as the variant, how does the “yeast fitness (ln)” value read?
**A.** -0.0488

**Q.** Which “yeast fitness (ln)” value does the source give for U2G A43C C46U A69G A70U C71U here?
**A.** -0.509

**Q.** For G1A U2G C27U A43C C66A C71U, which “yeast fitness (ln)” value is on record?
**A.** -0.377

**Q.** With G6U C46U A69G A70U as the variant, how does the “yeast fitness (ln)” value read?
**A.** -0.204

**Q.** Which “yeast fitness (ln)” value does the source give for U2G C27U A43C C46U C66U here?
**A.** -0.146

**Q.** With U2C C46U A69G as the variant, how does the “yeast fitness (ln)” value read?
**A.** -0.0478

**Q.** With G6A C27U C46U C66A as the variant, how does the “yeast fitness (ln)” value read?
**A.** -0.126

**Q.** With G1A G6U C27U C46U A70G C71U as the variant, how does the “yeast fitness (ln)” value read?
**A.** -0.262

**Q.** For G1A U2G G6A C27U A43C C46U C66A A69G C71U, which “yeast fitness (ln)” value is on record?
**A.** -0.275

**Q.** With G1A U2C C27U C46U A69G A70G as the variant, how does the “yeast fitness (ln)” value read?
**A.** -0.122

**Q.** For G1A U2G G6A C46U A70U C71U, which “yeast fitness (ln)” value is on record?
**A.** -0.559

**Q.** For G1A U2G A43C C66U A70G C71U, which “yeast fitness (ln)” value is on record?
**A.** -0.22

**Q.** Which “yeast fitness (ln)” value does the source give for G1A G6U C27U A43C C46U here?
**A.** -0.258

**Q.** With G1A U2G G6U A43C A69G C71U as the variant, how does the “yeast fitness (ln)” value read?
**A.** -0.537

**Q.** With U2G G6A C66U A70U C71U as the variant, how does the “yeast fitness (ln)” value read?
**A.** -0.0405
